Data published in ChEMBL document CHEMBL3808334, “Synthesis and in vitro evaluation of novel triazine analogues as anticancer agents and their interaction studies with bovine serum albumin” (Eur J Med Chem, 2016).

What was measured:
Format in all cases: ADME
Conditions in all cases: cattle, isolated protein; call rule not given here
[1] = molecular target: T1, Albumin (Bos taurus, UniProt P02769); assay: Binding affinity to bovine serum albumin assessed as binding constant in emission spectra by Benesie-Hildebrand plot analysis
Procedure, shortened: (§1)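 BSA, 10 µM, in 0.1 M phosphate buffer pH 7.4, titrated with compound (0–20 µM per the figure; diluted from 10⁻³ mol L⁻¹ DMSO stocks). Run at 300 K in a 1 cm quartz cell. UV spectra taken 200–800 nm after 5 min equilibration; fluorescence excited at 280 nm, emission 351 nm, slit 10 nm. K is the intercept/slope ratio of a linear fit of 1/(A₀−A) or 1/(F₀−F) vs 1/[compound].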

[2] = molecular target: T1, Albumin; assay: Binding affinity to bovine serum albumin assessed as isoemissive point up to 20 uM by fluorescence spectroscopic analysis relative to control
Procedure, shortened: (§2)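 Fluorescence titration of 10 µM BSA in 0.1 M phosphate buffer pH 7.4 with compound at 0–20 µM, diluted from DMSO stocks. Excitation 280 nm, slit 10 nm, 1 cm quartz cell, 300 K. Changes in the 350 nm Trp emission, new bands near 370–373 nm and isoemissive points are read against BSA alone.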

[3] = molecular target: T1, Albumin; assay: Binding affinity to bovine serum albumin assessed as red shift in emission intensity up to 20 uM by fluorescence spectroscopic analysis relative to control; procedure, shortened: as §2
[4] = molecular target: T1, Albumin; assay: Binding affinity to bovine serum albumin assessed as binding constant in absorption spectra by Benesie-Hildebrand plot analysis; procedure, shortened: as §1
[5] = molecular target: T1, Albumin; assay: Binding affinity to bovine serum albumin assessed as hyperchromicity in absorption spectra up to 20 uM after 5 mins by UV-visible spectroscopic analysis relative to control
Procedure, shortened: (§3)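 UV-visible absorption titration of 10 µM BSA in 0.1 M phosphate buffer pH 7.4 with increasing compound, 0–20 µM. Compounds diluted from DMSO stocks into buffer. Spectra recorded 200–800 nm in a 1 cm quartz cell at 300 K after 5 min equilibration. The BSA band is at 279 nm; changes are compared with BSA alone.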

[6] = molecular target: T1, Albumin; assay: Binding affinity to bovine serum albumin assessed as enhancement in emission spectra up to 20 uM by fluorescence spectroscopic analysis relative to control; procedure, shortened: as §2
[7] = molecular target: T1, Albumin; assay: Binding affinity to bovine serum albumin up to 20 uM after 5 mins by fluorescence spectroscopic analysis; procedure, shortened: as §2
[8] = molecular target: T1, Albumin; assay: Binding affinity to bovine serum albumin assessed as change in hyperchromicity in absorption spectra up to 20 uM after 5 mins by UV-visible spectroscopic analysis relative to control; procedure, shortened: as §3

T1 sequence (P02769 whole entry): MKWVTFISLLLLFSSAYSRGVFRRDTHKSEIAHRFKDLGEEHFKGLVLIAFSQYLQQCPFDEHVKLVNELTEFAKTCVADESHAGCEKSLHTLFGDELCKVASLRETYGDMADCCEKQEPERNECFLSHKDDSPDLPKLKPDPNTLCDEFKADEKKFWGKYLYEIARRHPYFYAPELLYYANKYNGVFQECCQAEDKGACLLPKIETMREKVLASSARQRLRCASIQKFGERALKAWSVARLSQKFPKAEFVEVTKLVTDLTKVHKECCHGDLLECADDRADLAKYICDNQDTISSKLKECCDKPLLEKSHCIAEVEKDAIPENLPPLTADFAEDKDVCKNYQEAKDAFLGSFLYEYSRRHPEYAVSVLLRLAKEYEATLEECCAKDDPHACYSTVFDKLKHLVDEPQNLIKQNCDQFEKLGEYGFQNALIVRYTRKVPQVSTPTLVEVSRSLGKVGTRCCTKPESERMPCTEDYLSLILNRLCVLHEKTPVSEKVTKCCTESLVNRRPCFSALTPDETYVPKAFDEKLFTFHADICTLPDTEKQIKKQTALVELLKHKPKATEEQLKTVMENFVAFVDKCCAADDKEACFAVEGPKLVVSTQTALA

Row | K [1] | Activity [2] | Activity [3] | K [4] | Activity [5] | Activity [6] | Activity [7] | Activity [8] | SMILES
1 | 1.6 ×10⁵ /M | 349 nm | 17 nm | 1 ×10⁵ /M | 85.87% | 23.12% | – | – | c1ccc2[nH]c(-c3ccc(Nc4nc(NC5CCCCC5)nc(N5CCOCC5)n4)cc3)nc2c1
2 | 8 ×10⁴ /M | 340 nm | 23 nm | 9.5 ×10⁴ /M | 90.6% | 71.82% | – | – | OCCNc1nc(Nc2ccc(-c3nc4ccccc4[nH]3)cc2)nc(N2CCOCC2)n1
3 | – | – | – | – | – | – | Not Active | Not Active | FC(F)(F)c1ccc(-c2nc(Nc3ccc(-c4nc5ccccc5[nH]4)cc3)nc(N3CCOCC3)n2)cc1
4 | 1.8 ×10⁵ /M | 352 nm | 24 nm | 1.2 ×10⁴ /M | 88.44% | 42.06% | – | – | c1ccc(CNc2nc(Nc3ccc(-c4nc5ccccc5[nH]4)cc3)nc(N3CCOCC3)n2)cc1
5 | 5.7 ×10⁴ /M | 345 nm | 23 nm | 8.4 ×10⁴ /M | 85.95% | 57.22% | – | – | c1ccc2[nH]c(-c3ccc(Nc4nc(NCCN5CCOCC5)nc(N5CCOCC5)n4)cc3)nc2c1
6 | 5.4 ×10⁴ /M | 343 nm | 25 nm | 1.2 ×10⁵ /M | 68.72% | 73.21% | – | – | OCCN1CCN(c2nc(Nc3ccc(-c4nc5ccccc5[nH]4)cc3)nc(N3CCOCC3)n2)CC1
7 | 2.6 ×10⁴ /M | 339 nm | 22 nm | 8.5 ×10⁴ /M | 75.98% | 77.53% | – | – | CN1CCN(c2nc(Nc3ccc(-c4nc5ccccc5[nH]4)cc3)nc(N3CCOCC3)n2)CC1
8 | – | – | – | – | – | – | Not Active | Not Active | c1csc(-c2nc(Nc3ccc(-c4nc5ccccc5[nH]4)cc3)nc(N3CCOCC3)n2)c1
9 | 5.4 ×10⁴ /M | 341 nm | 22 nm | 1 ×10⁵ /M | 65.29% | 68.99% | – | – | c1ccc2[nH]c(-c3ccc(Nc4nc(N5CCCC5)nc(N5CCOCC5)n4)cc3)nc2c1
10 | – | – | – | – | – | – | Not Active | Not Active | NNc1nc(Nc2ccc(-c3nc4ccccc4[nH]3)cc2)nc(N2CCOCC2)n1
11 | 6.9 ×10⁴ /M | 350 nm | 24 nm | 7 ×10⁴ /M | 72.93% | 63.43% | – | – | c1ccc2[nH]c(-c3ccc(Nc4nc(N5CCOCC5)nc(N5CCOCC5)n4)cc3)nc2c1
12 | 1.3 ×10⁵ /M | 347 nm | 22 nm | 6.3 ×10⁴ /M | 70.53% | 69.01% | – | – | NCCNc1nc(Nc2ccc(-c3nc4ccccc4[nH]3)cc2)nc(N2CCOCC2)n1
13 | – | – | – | – | – | – | Not Active | Not Active | c1coc(-c2nc(Nc3ccc(-c4nc5ccccc5[nH]4)cc3)nc(N3CCOCC3)n2)c1
